≈ marks a conversion by molar mass, not a printed value.
Legend:
Staphylococcus aureus [1] = test: Antibacterial activity against Staphylococcus aureus MTCC 96 by conventional broth microdilution method; format: functional
Streptococcus pyogenes [2] = test: Antibacterial activity against Streptococcus pyogenes MTCC 442 by conventional broth microdilution method; format: functional
Escherichia coli = test: Antibacterial activity against Escherichia coli MTCC 443 by conventional broth microdilution method; format: functional
[3] = system: Mycobacterium tuberculosis; test: Antimycobacterial activity against Mycobacterium tuberculosis H37Rv by Lowenstein-Jensen slope method; format: functional; conditions: for MIC: Mycobacterium tuberculosis, H37Rv
Candida albicans = test: Antifungal activity against Candida albicans MTCC 227 by conventional broth microdilution method; format: functional
Aspergillus niger = test: Antifungal activity against Aspergillus niger MTCC 282 by conventional broth microdilution method; format: functional
Aspergillus clavatus = test: Antifungal activity against Aspergillus clavatus MTCC 1323 by conventional broth microdilution method; format: functional
Pseudomonas aeruginosa [4] = test: Antibacterial activity against Pseudomonas aeruginosa MTCC 1688 by conventional broth microdilution method; format: functional
HeLa = test: Cytotoxicity against human HeLa cells after 24 hrs incubation by MTT assay; format: functional, cell-based
Summary of the method: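 HeLa cells (1.0 × 10⁴) were exposed to a range of test compound concentrations for 24 h at 37 °C under 5% CO₂. MTT was then added, the supernatant was discarded, and the formazan was dissolved in DMSO. Absorbance was read at 540 nm, and IC₅₀ was reported in µM.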

Staphylococcus aureus [5] = test: Ratio of ciprofloxacin MIC to compound MIC for Staphylococcus aureus MTCC 96; format: functional
Streptococcus pyogenes [6] = test: Ratio of ciprofloxacin MIC to compound MIC for Streptococcus pyogenes MTCC 442; format: functional
Pseudomonas aeruginosa [7] = test: Ratio of ciprofloxacin MIC to compound MIC for Pseudomonas aeruginosa MTCC 1688; format: functional

Row | Structure (SMILES) | MIC (Staphylococcus aureus [1]) [µg/mL] | MIC (Streptococcus pyogenes [2]) [µg/mL] | MIC (Escherichia coli) [µg/mL] | MIC [3] [µg/mL] | MIC (Candida albicans) [µg/mL] | MIC (Aspergillus niger) [µg/mL] | MIC (Aspergillus clavatus) [µg/mL] | inhibition (INH) [3] [%] | MIC (Pseudomonas aeruginosa [4]) [µg/mL] | IC50 (HeLa) [µM] | Ratio (Staphylococcus aureus [5]) | Ratio (Streptococcus pyogenes [6]) | Ratio (Pseudomonas aeruginosa [7])
1 | O=C(O)c1cn(C2CC2)c2cc(N3CCNCC3)c(F)cc2c1=O [CIPROFLOXACIN] | 50 (≈ 151 µM) | 50 (≈ 151 µM) | 25 (≈ 75.4 µM) | – | – | – | – | – | – | – | – | – | –
2 | NNC(=O)c1ccncc1 [ISONIAZID] | – | – | – | 0.2 (≈ 1.46 µM) | – | – | – | – | – | – | – | – | –
3 | COC1=CC(=O)C[C@@H](C)[C@]12Oc1c(Cl)c(OC)cc(OC)c1C2=O [GRISEOFULVIN] | – | – | – | – | 500 (≈ 1420 µM) | 100 (≈ 283 µM) | 100 (≈ 283 µM) | – | – | – | – | – | –
4 | N#CCCSC1=NC(c2ccc(Br)cc2)=CC(c2cc3cc(Cl)ccc3nc2Cl)N1 (configuration not stated) | 250 (≈ 482 µM) | 500 (≈ 965 µM) | 1000 (≈ 1930 µM) | – | 500 (≈ 965 µM) | 1000 (≈ 1930 µM) | 500 (≈ 965 µM) | 58 | 500 (≈ 965 µM) | – | – | – | –
5 | N#CCCSC1=NC(c2cccc(Br)c2)=CC(c2cc3cc(Cl)ccc3nc2Cl)N1 (configuration not stated) | 500 (≈ 965 µM) | 1000 (≈ 1930 µM) | > 1000 | – | > 1000 | 500 (≈ 965 µM) | 1000 (≈ 1930 µM) | 66 | 1000 (≈ 1930 µM) | – | – | – | –
6 | N#CCCSC1=NC(c2ccc([N+](=O)[O-])cc2)=CC(c2cc3cc(Cl)ccc3nc2Cl)N1 (configuration not stated) | 1000 (≈ 2060 µM) | 500 (≈ 1030 µM) | 500 (≈ 1030 µM) | – | > 1000 | > 1000 | 1000 (≈ 2060 µM) | 56 | 1000 (≈ 2060 µM) | – | – | – | –
7 | N#CCCSC1=NC(c2cccc(O)c2)=CC(c2cc3cc(Cl)ccc3nc2Cl)N1 (configuration not stated) | 100 (≈ 220 µM) | 100 (≈ 220 µM) | 125 (≈ 275 µM) | 100 (≈ 220 µM) | 500 (≈ 1100 µM) | 250 (≈ 549 µM) | 250 (≈ 549 µM) | 98 | 250 (≈ 549 µM) | – | – | – | –
8 | Cc1ccc(C2=CC(c3cc4cc(Cl)ccc4nc3Cl)NC(SCCC#N)=N2)cc1 (configuration not stated) | 25 (≈ 55.1 µM) | 25 (≈ 55.1 µM) | 50 (≈ 110 µM) | 3.12 (≈ 6.88 µM) | 500 (≈ 1100 µM) | 500 (≈ 1100 µM) | 250 (≈ 551 µM) | 98 | 50 (≈ 110 µM) | 94.2 | 2 | 2 | –
9 | N#CCCSC1=NC(c2ccc(O)cc2)=CC(c2cc3cc(Cl)ccc3nc2Cl)N1 (configuration not stated) | 25 (≈ 54.9 µM) | 12.5 (≈ 27.5 µM) | 50 (≈ 110 µM) | 3.12 (≈ 6.85 µM) | 250 (≈ 549 µM) | 25 (≈ 54.9 µM) | 25 (≈ 54.9 µM) | 99 | 25 (≈ 54.9 µM) | > 100 | 4 | 4 | 2
10 | N#CCCSC1=NC(c2ccc(F)cc2)=CC(c2cc3cc(Cl)ccc3nc2Cl)N1 (configuration not stated) | 500 (≈ 1090 µM) | 500 (≈ 1090 µM) | 1000 (≈ 2190 µM) | – | 1000 (≈ 2190 µM) | 1000 (≈ 2190 µM) | 500 (≈ 1090 µM) | 69 | > 1000 | – | – | – | –
11 | Cc1cccc(C2=CC(c3cc4cc(Cl)ccc4nc3Cl)NC(SCCC#N)=N2)c1 (configuration not stated) | 100 (≈ 221 µM) | 100 (≈ 221 µM) | 250 (≈ 551 µM) | – | 1000 (≈ 2210 µM) | 500 (≈ 1100 µM) | 500 (≈ 1100 µM) | 81 | 100 (≈ 221 µM) | – | – | – | –
12 | N#CCCSC1=NC(c2ccc(Cl)cc2)=CC(c2cc3cc(Cl)ccc3nc2Cl)N1 (configuration not stated) | 250 (≈ 528 µM) | 500 (≈ 1060 µM) | 1000 (≈ 2110 µM) | – | > 1000 | 500 (≈ 1060 µM) | 1000 (≈ 2110 µM) | 42 | 500 (≈ 1060 µM) | – | – | – | –
13 | N#CCCSC1=NC(c2ccccc2)=CC(c2cc3cc(Cl)ccc3nc2Cl)N1 (configuration not stated) | 100 (≈ 228 µM) | 250 (≈ 569 µM) | 500 (≈ 1140 µM) | – | 1000 (≈ 2280 µM) | 1000 (≈ 2280 µM) | 500 (≈ 1140 µM) | 62 | 250 (≈ 569 µM) | – | – | – | –
14 | COc1ccc(C2=CC(c3cc4cc(Cl)ccc4nc3Cl)NC(SCCC#N)=N2)cc1 (configuration not stated) | 12.5 (≈ 26.6 µM) | 25 (≈ 53.3 µM) | 25 (≈ 53.3 µM) | 0.2 (≈ 0.426 µM) | 1000 (≈ 2130 µM) | 250 (≈ 533 µM) | 250 (≈ 533 µM) | 99 | 25 (≈ 53.3 µM) | > 100 | 4 | 4 | –
15 | N#CCCSC1=NC(c2cccc(F)c2)=CC(c2cc3cc(Cl)ccc3nc2Cl)N1 (configuration not stated) | 125 (≈ 273 µM) | 250 (≈ 547 µM) | 500 (≈ 1090 µM) | – | 1000 (≈ 2190 µM) | > 1000 | 500 (≈ 1090 µM) | 41 | 500 (≈ 1090 µM) | – | – | – | –
16 | N#CCCSC1=NC(c2cccc(Cl)c2)=CC(c2cc3cc(Cl)ccc3nc2Cl)N1 (configuration not stated) | 250 (≈ 528 µM) | 500 (≈ 1060 µM) | 1000 (≈ 2110 µM) | – | > 1000 | 500 (≈ 1060 µM) | 1000 (≈ 2110 µM) | 62 | 500 (≈ 1060 µM) | – | – | – | –
17 | N#CCCSC1=NC(c2cccc([N+](=O)[O-])c2)=CC(c2cc3cc(Cl)ccc3nc2Cl)N1 (configuration not stated) | 500 (≈ 1030 µM) | 1000 (≈ 2060 µM) | > 1000 | – | > 1000 | 500 (≈ 1030 µM) | > 1000 | 38 | 1000 (≈ 2060 µM) | – | – | – | –
18 | COc1cccc(C2=CC(c3cc4cc(Cl)ccc4nc3Cl)NC(SCCC#N)=N2)c1 (configuration not stated) | 50 (≈ 107 µM) | 100 (≈ 213 µM) | 100 (≈ 213 µM) | 12.5 (≈ 26.6 µM) | 500 (≈ 1070 µM) | 500 (≈ 1070 µM) | 100 (≈ 213 µM) | 97 | 250 (≈ 533 µM) | – | – | – | –
